Screening results deposited in PubChem by several laboratories.
Most compounds without a hit are left out; they make up all but 3.1% or so of the library.
Myeloid diff MLP – myeloid differentiation induction; ER-HoxA9 myeloid progenitors, lysozyme-GFP differentiation, flow cytometry; calls only at 10 µM; hit rate 1% among 360,000; AID 624256;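 active means normalized GFP-positive differentiation at or above the plate's own cutoff, the solvent-only control mean plus 3 SD; inconclusive means no clear call, values can overlap the other calls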;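 further: cells exposed to compound for four days before flow analysis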
PP5 primary – PP5 (human) phosphatase inhibition | P53041 | AID 1987 | hit rate 0.18% among 320,000 | purified PP5c, OMFP substrate fluorescence | inhibition, % at 6.7 µM;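 active means inhibition above the campaign's mean inhibition across all tested compounds plus 3 SD, cut at about 9.5% in these data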
NadD block – NadD (S. aureus) enzyme inhibition; inhibition, % at 20 µM; hit rate 0.78% among 360,000; AID 602399; purified NadD enzyme, colorimetric absorbance read-out; in the data active means inhibition above about 26%
HCV core dimer – blocks dimerization of HCV core protein | TR-FRET GST/Flag-core106 dimerization, 1536-well | inhibition, % at 5 µM | hit rate 0.33% among 300,000;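 active means inhibition above the mean of all tested compounds plus 3 SD, set per screening campaign, cut at about 45% in these data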
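System – GST-tagged and Flag-tagged HCV core protein residues 1-106 · Repeats – one well for each compound · Technique – TR-FRET 671 and 617 nm emission · Doses – one concentration, 5 µM, in 0.5% DMSO · Times – 4 h, 22.5 °C incubation · Also added – Eu donor and XL665 acceptor anti-tag antibodies · Measure – percent inhibition of core106 dimerization signal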
CTSL1 counter – cathepsin L1 inhibition, PFM18AAP counter-screen; hit rate 0.49% among 300,000; recombinant F. hepatica cathepsin L1, Z-Leu-Arg-MCA fluorescence; inhibition, % at 5.96 µM;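 active means inhibition above the mean of all tested compounds plus 3 SD, set per screening campaign, cut at about 17% in these data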
PP1 inh – blocks human PP1-alpha phosphatase, a PP5 counter-screen; AID 2235; hit rate 0.9% among 320,000; purified PP1alpha, OMFP fluorescence; inhibition, % at 6.7 µM;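 active means inhibition above the mean inhibition of all tested compounds plus 3 SD, computed separately for each screening campaign, cut at about 15% in these data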
Target sequence (P62136 whole entry, looked up): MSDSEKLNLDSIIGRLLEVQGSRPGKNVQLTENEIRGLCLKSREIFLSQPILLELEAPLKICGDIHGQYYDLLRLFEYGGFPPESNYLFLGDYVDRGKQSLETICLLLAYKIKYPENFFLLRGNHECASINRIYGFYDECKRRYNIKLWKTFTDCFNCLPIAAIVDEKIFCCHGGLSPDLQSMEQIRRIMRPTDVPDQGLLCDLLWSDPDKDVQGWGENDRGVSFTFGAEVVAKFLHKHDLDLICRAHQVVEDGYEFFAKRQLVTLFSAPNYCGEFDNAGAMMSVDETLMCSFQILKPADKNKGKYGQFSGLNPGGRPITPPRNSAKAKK
PP5 inh confirm – PP5 (human) inhibition, confirmation; hit rate 22% among 460; shares compounds with PP5 primary; Purified PP5, fluorogenic phosphatase substrate, fluorescence; inhibition, % at 6.7 µM; in the data active means inhibition above about 9.5%
PP1 counter 3x – PP1 phosphatase inhibition, counter-screen for PP5 inhibitors. shares compounds with PP5 primary. PP1 enzyme, fluorescent phosphatase substrate. inhibition, % at 6.7 µM. hit rate 4% among 460; in the data active means inhibition above about 16%
Hits are given with their value; - = inactive; ? = inconclusive; . = not tested or not shown.

SMILES	Myeloid diff MLP	PP5 primary	NadD block	HCV core dimer	CTSL1 counter	PP1 inh	PP5 inh confirm	PP1 counter 3x
Cc1ccn(C)c(=N)c1	-	-	-	-	-	-	.	.
CC1(OC(=O)C2CCCC2)C(=O)C=C2C=C(c3ccsc3)N(CCCCO)C=C2C1=O (stereo not given)	-	10	-	-	-	-	44	18
CCC1CCCCN1C(=O)CSc1nnc(CNC(=O)c2c(F)cccc2Cl)o1 (stereo not given)	-	-	-	-	-	-	.	.
Cc1cc(/C=C2\SC(=S)NC2=O)cc(C)c1O	-	-	-	-	-	-	.	.
C=C(C)C1CC=C(C)/C(=N/NC(=O)CNc2ccc(OCC)cc2)C1 (stereo not given)	-	9.6	-	-	-	-	-	-
Cc1ccc(NC(=O)COc2ccccc2[N+](=O)[O-])nc1	-	-	-	-	-	-	.	.
O=[N+]([O-])c1cccc(-c2ccc(/C=N/Nc3nc(N4CCCCC4)nc(N4CCCCC4)n3)o2)c1	-	-	-	-	-	-	.	.
CC(OC(=O)c1cccc(S(=O)(=O)N2CCOCC2)c1)C(=O)NC1CCCCC1C (stereo not given)	-	-	-	.	.	-	.	.
COc1ccc(C(CNC(=O)c2cccc(Br)c2)N2CCCC2)cc1 (stereo not given)	-	10	-	-	-	-	-	-
COC(=O)c1ccc(C2C(C(=O)OCC(C)C)=C(C)N=C3SCCC(=O)N32)cc1 (stereo not given)	-	10	-	-	-	-	-	-
CCCN1Cc2cccc(C(=O)Nc3ccc4c(c3)OCO4)c2C1=O	-	-	-	-	-	-	.	.
COc1ccc(OC)c(-c2oc3ccccc3c(=O)c2O)c1	.	-	-	-	-	-	.	.
Cc1oc(/N=C/c2ccccc2O)c(C#N)c1C	-	-	-	-	-	-	.	.
COc1ccc(/C=C(\NC(=O)c2ccc(OC)cc2)C(=O)N2CCCCC2)cc1	-	.	-	.	.	.	.	.
CCOc1cc(-c2cc(-c3ccc(C)cc3)nc(N)c2C#N)ccc1O	-	9.7	-	-	-	-	-	-
Cn1c(SCC(=O)N2c3ccccc3CCc3ccccc32)nnc1-c1ccc(O)cc1	-	9.7	-	-	-	-	-	-
O=C(Nc1ccc(Nc2ccccc2)cc1)c1cccc(F)c1	-	9.8	-	-	-	-	-	-
O=C(NCC1CCCO1)c1ccc(-c2ccccc2Cl)o1 (stereo not given)	-	-	-	-	-	-	.	.
Fc1ccccc1OCCCCN1CCCCC1	-	13	-	-	-	-	-	-
COc1ccccc1-c1noc(-c2ccccc2C(=O)Nc2cccnc2)n1	-	10	-	-	-	-	-	-
O=C(Nc1ccc(OC(F)(F)F)cc1)N1CCN(c2ccnc3cc(Cl)ccc23)CC1	?	10	-	-	-	-	-	-
CCCc1[nH]c2ccc(C#N)cc2c1CCC	-	13	-	-	-	-	-	-
CC(=O)Nc1cc(C(=O)N(C)Cc2ccccc2)ccc1S(=O)(=O)c1ccc(C)cc1	-	-	-	-	-	-	.	.
Cc1ccc(-n2[nH]c(C)c(C=Nc3ccc(S(=O)(=O)Nc4nccs4)cc3)c2=O)cc1	.	-	.	-	-	-	.	.
N#CCCn1cc(C(=O)Nc2cccc(C(=O)O)c2)c(-c2ccc(Cl)cc2)n1	-	-	-	-	-	-	.	.
SMILES	Myeloid diff MLP	PP5 primary	NadD block	HCV core dimer	CTSL1 counter	PP1 inh	PP5 inh confirm	PP1 counter 3x
Cc1ccc([N+](=O)[O-])cc1-c1ccc(/C=N/NC(=O)CN2CCOCC2)o1	-	12	-	-	-	-	-	-
COc1ccccc1N1CCN(C(=O)c2ccc(COc3cccc4c3OC(C)(C)C4)cc2)CC1	-	12	-	-	-	-	-	-
CC(=O)NCc1ccc(-c2csc(-c3cccs3)n2)cc1	-	-	-	-	-	-	.	.
COCCn1c(N)c(C(=O)OCc2ccccc2)c2nc3ccccc3nc21	-	-	-	-	-	-	.	.
CC1(C)Cc2c(sc(NC(=O)Nc3ccccc3)c2C(N)=O)CO1	-	11	-	-	-	-	-	-
COc1ccc(C(=O)Nc2ccc(OCC(F)(F)C(F)F)c(C(F)(F)F)c2)cc1OC	-	12	-	-	-	-	11	-
CCN1/C(=C2/OC(=S)N(C)C2=O)Sc2ccccc21	-	.	-	.	.	.	.	.
CCCN(CCC)C(=O)CC(c1ccccc1)c1cc(Br)ccc1O (stereo not given)	-	12	-	-	-	-	-	-
Cc1ccc(C)c(Cn2ncc3ccccc32)c1	-	-	-	-	-	-	.	.
Cc1cc(CN2CCC(N3CCC(C(=O)NC4CC4)CC3)CC2)cc(C)c1O	-	-	-	-	-	-	.	.
OCCCNc1ncnc2c1ncn2[C@H]1CN(Cc2ccco2)C[C@@H](CO)O1	-	.	-	.	.	.	.	.
CCOC(=O)c1c(-c2cccc3ccccc23)csc1NC(=O)C1C2CCC(O2)C1C(=O)O (stereo not given)	-	11	-	-	-	-	-	-
C=CCn1c(NC(=O)c2ccccc2Cl)c(C#N)c2nc3ccccc3nc21	-	11	-	-	-	-	28	-
CCOC(=O)/C=C/C(=O)Nc1ccc(S(=O)(=O)Nc2c(C)cc(C)cc2C)cc1	-	9.6	-	-	-	-	-	-
COC(=O)C1=C(C(=O)OC)C2C=CC1C1C(OC(C)=O)C(OC(C)=O)C21 (stereo not given)	?	.	-	.	.	.	.	.
Cc1ccccc1S(=O)(=O)N(CC(O)CN1C(=O)NC(C)(C)C1=O)c1ccccc1 (stereo not given)	-	10	-	-	-	-	-	-
CC(NC(=O)c1c(O)c2ccccc2[nH]c1=O)c1ccccc1 (stereo not given)	-	-	-	-	-	-	.	.
Nc1ncnc2c1ncn2[C@@H]1O[C@H](CNCc2ccccc2OCc2ccc(Cl)cc2Cl)[C@@H](O)[C@H]1O	-	.	-	.	.	.	.	.
CC1(C(=O)OCC(=O)NNC(=O)COc2ccc(Cl)cc2)CC1(Cl)Cl (stereo not given)	-	-	-	-	-	-	.	.
O=C(NCCc1ccccn1)c1cc(-c2cccc3ccccc23)nc2ccccc12	-	21	-	-	-	-	-	-
O=C(CSc1nc2ccccc2c(=O)n1-c1ccc(F)cc1)Nc1ccc2c(c1)CCC2	-	-	-	-	-	-	.	.
Cc1ccc(S(=O)(=O)N2CCN(C(=O)CN3CCOCC3)C2C(C)C)cc1 (stereo not given)	-	12	-	-	-	-	-	-
Cc1ccc(CSc2nnc(SCC(=O)N/N=C/C=C/c3ccco3)s2)cc1	-	-	-	-	-	-	.	.
COC(CNC(=O)c1c[nH]c2ccc(S(=O)(=O)N(C)c3ccc(F)cc3)cc2c1=O)OC	-	-	-	-	-	-	.	.
